# Most compounds without a hit are left out; they make up all but 2.5% or so of the library.
# HTRA1 inhibitor: HTRA1 (human) protease inhibition. Q92743. recombinant HTRA1, FP-rhodamine activity-based probe, fluorescence polarization. inhibition, % at 5.96 µM. actives 0.5% (n = 340,000); in the data active = inhibition above about 36%
# TCR-CD3 inh: human TCR-CD3 binding inhibition; TAMRA-labeled TCR probe fluorescence, biochemical; inhibition, % at 9.4 µM; AID 651800; actives 0.37% (n = 360,000); in the data active = inhibition above about 19%;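 also: recombinant mutant TCR 2C K166C tagged with TAMRA read by polarization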
# SIAE primary: blocks human sialic acid acetylesterase; Q9HAT2; SIAE FP-Rh probe binding, fluorescence polarization; inhibition, % at 9.66 µM; actives 0.69% (n = 370,000); AID 1053197;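 active = inhibition above a cutoff: mean of compounds within the control limits plus 3 SD of those, cut at about 17% in these data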
# PRMT1 FP inh: inhibitors of human PRMT1; inhibition, % at 2.79 µM; recombinant PRMT1, activity-based probe fluorescence polarization; actives 1.3% (n = 370,000); Q99873;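 active = inhibition above about 21% made by adding two undisclosed values, limit read from the data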
# ABHD4 inh: inhibitors of mouse ABHD4; AID 720543; actives 0.54% (n = 370,000); inhibition, % at 8.92 µM; purified mABHD4, FP-Rh probe fluorescence polarization; Q8VD66;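 active = inhibition exceeding the mean over every tested compound plus 3 SD, cut at about 30% in these data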
# Target sequence (Q8VD66 whole entry, looked up): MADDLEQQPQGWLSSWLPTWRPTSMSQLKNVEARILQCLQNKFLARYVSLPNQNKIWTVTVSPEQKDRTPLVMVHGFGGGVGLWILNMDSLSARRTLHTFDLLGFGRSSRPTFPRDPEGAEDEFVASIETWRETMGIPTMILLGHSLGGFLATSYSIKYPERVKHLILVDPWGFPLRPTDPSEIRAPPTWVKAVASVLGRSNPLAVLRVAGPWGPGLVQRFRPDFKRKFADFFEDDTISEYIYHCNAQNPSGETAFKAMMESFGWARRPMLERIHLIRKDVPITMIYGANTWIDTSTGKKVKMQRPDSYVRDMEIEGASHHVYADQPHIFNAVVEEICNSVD
#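 Test system: mABHD4 protein | Buffer or medium: HEPES pH 7.0 buffer, 150 mM NaCl, 0.01% Pluronic F-127 | Probe or stimulus: FP-Rh fluorescent activity-based probe, added after compound pre-incubation | Timing: Pre-incubation 45 min, probe exposure 60 min, at 25 °C | Technique: Fluorescence polarization, excitation 525 nm, emission 598 nm, BODIPY TMR filters | Repeats: Single well per compound (singlicate)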
# HTRA1 inh conf: HTRA1 (human) inhibition, confirmation; actives 66% (n = 1,600); recombinant HTRA1, FP-rhodamine activity-based probe, fluorescence polarization; inhibition, % at 5.96 µM; shares compounds with HTRA1 inhibitor;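 active = mean inhibition over three repeats above a set limit taken from the earlier primary screen, cut at about 37% in these data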;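 also: inhibitors block probe binding so polarization drops and inhibition rises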
# Hits are given with their value; - = inactive; . = no result given.
SMILES,HTRA1 inhibitor,TCR-CD3 inh,SIAE primary,PRMT1 FP inh,ABHD4 inh,HTRA1 inh conf
Cc1nn(-c2ccc(F)cc2)c2nc(N)c(C#N)c(-c3ccc(O)c(O)c3)c12,59,-,-,-,-,62
Cc1ccc(C2CC(c3ccco3)n3ncnc3N2)cc1 (stereo unspecified),-,-,-,-,-,.
CN1CCN(CC(=O)N2CCn3c4c(c5cc(C6CCCCC6)ccc53)CCCC42)CC1 (stereo unspecified),41,.,.,.,.,54
O=C1C(Cl)=C(NCc2ccco2)C(=O)c2ccccc21,-,-,-,-,-,.
CC(C)n1cnc2c(NCc3ccccc3)cc(N[C@H](C)CO)cc21,44.8,.,.,.,.,-
N#CC(c1nc2ccccc2nc1N1CCCC1)S(=O)(=O)c1ccccc1 (stereo unspecified),39,-,-,-,-,-
CCNc1cc(O)ccc1C,71,.,.,.,.,41
Oc1ccc(CN2CCCc3ccccc32)c2cccnc12,39,.,.,.,.,-
FC(F)(F)c1cnc(NNC(=S)Nc2ccccc2Cl)c(Cl)c1,43,-,-,-,-,-
COc1ccc(C(=O)Nc2ccc(S(=O)(=O)N3CCCCC3)cc2)cc1OC,-,-,-,-,-,.
O=C(CN1CCN(S(=O)(=O)c2ccc(Br)cc2)CC1)c1ccc(O)c(O)c1,37,-,-,-,-,39
COC1=CC(=O)C(O)=C(CCCCCCC/C=C/CCCCCCCC2=C(O)C(=O)C=C(OC)C2=O)C1=O,64,.,.,.,.,93
COc1ccc(OC)c(C2C(C#N)=C(N)Oc3c2c(C)nn3-c2cccc(Cl)c2)c1 (stereo unspecified),-,-,-,-,-,.
O=C(OC12CCCN(C1)/C(=C/c1ccncc1)C2)c1cccc(F)c1 (stereo unspecified),.,.,-,-,-,.
CC(C)CN1C(=O)CC(Sc2ccccc2C(=O)O)C1=O (stereo unspecified),-,-,-,-,-,.
Cc1cc(-c2csc(N)n2)c(C)n1CCC(C)C,53.0,-,-,-,-,63.4
COc1ccc2c(c1)NC(C)(C)C=C2C,45.5,-,-,-,-,-
CC1=C(SCc2ccccc2)C(=O)c2ccccc2C1=O,42.3,-,-,65.9,70.0,36.5
COC(=O)[C@]12C[C@H](CC(=O)NCCC(C)C)C(=O)N(Cc3ccc4c(c3)OCO4)C1=C[C@H](C(C)C)O[C@@H]2C1CC1,.,.,-,-,-,.
CC(C)C(=O)NC(c1ccccc1)c1cc([N+](=O)[O-])c2cccnc2c1O (stereo unspecified),39,-,-,-,-,46
CCOC(=O)c1nn(-c2ccccc2)c(=O)c2c(N)scc12,-,-,-,-,-,.
CCN(CC)S(=O)(=O)c1cc(OC)ccc1N=Nc1ccc(O)c2ncccc12,62.6,-,-,-,-,68.7
O/C=c1\ccc2cccc3nc(C(F)(F)F)nc1c23,43,-,-,40,-,99
COC(=O)[C@]12C[C@H](CC(=O)NCc3ccc(OC)c(OC)c3)C(=O)N(Cc3ccccc3)C1=C[C@H](C1CCCC1)O[C@@H]2C,.,-,-,-,-,.
CCn1c2ccc(C)cc2c2nnc(SCCN3CCOCC3)nc21,-,-,-,-,-,.
SMILES,HTRA1 inhibitor,TCR-CD3 inh,SIAE primary,PRMT1 FP inh,ABHD4 inh,HTRA1 inh conf
Cc1nn(-c2ccccc2)c2nc(N)c(C#N)c(-c3ccc(O)c(O)c3)c12,74,-,-,-,-,76
O=C(N/N=C/c1ccc(O)cc1)c1ccncc1,-,-,-,-,-,.
Cn1cc([N+](=O)[O-])c(C(=O)N/N=C/c2ccc([N+](=O)[O-])cc2)n1,-,-,-,-,-,.
C/C=C/C(=O)N1CCC(C(=O)NCC2COc3ccccc3O2)CC1 (stereo unspecified),.,.,-,-,-,.
NS(=O)(=O)c1ccc(O)c(NC(=O)c2ccc([N+](=O)[O-])o2)c1,-,-,-,22,-,.
N#CC1=C(N)Oc2c(ccc3cccnc23)C1c1ccccc1 (stereo unspecified),41,-,-,-,-,-
CCN(C(=O)c1c([N+](=O)[O-])cnn1C)c1ccccc1,37,-,-,-,-,-
CC(C)c1ccc(S(=O)(=O)N2CCN(CC(=O)c3ccc(O)c(O)c3)CC2)cc1,38,-,-,-,-,-
CCn1c(SCC(=O)c2ccc(O)c(O)c2)nnc1-c1ccc(C)cc1,48.8,-,-,-,32.2,76.5
CCc1ccc[n+](-c2[nH]c(=O)sc2/C=N/N=C(\[O-])CCn2c3ccccc3c3ccccc32)c1,-,-,-,-,-,.
COc1ccc(C)cc1Nc1nc(-c2c[nH]c3ccccc23)cs1,43,-,-,-,-,-
OC(c1ccccc1)(c1ccccc1)C1CCN(CCCOc2ccc(-c3ccncc3)cc2)CC1,.,-,-,-,-,.
COc1ccccc1N1CCN(Cc2ccc(O)c3ncccc23)CC1,44.9,-,-,-,-,52.5
O=C(CCN1CCc2ccccc2C1)c1ccc2c(c1)OCCO2,-,.,.,.,.,.
COc1ccc(NC2=CC(c3ccc(OC)c(OC)c3)N(c3ccc(OC)cc3)C2=O)cc1 (stereo unspecified),-,-,-,-,-,.
C=CCN1C(=O)[C@H](CC(=O)NCc2ccc(OC)c(OC)c2)[C@@]2(C(=O)OCC)CCCC=C12,.,.,-,-,-,.
Cc1ccc(Nc2cc(C)nn2-c2nc(C)cc(C)n2)cc1,-,-,-,-,-,.
O=S1(=O)N[C@@H](Cc2ccccc2)COc2cc(N3CCOCC3)ccc21,.,-,-,-,-,.
CCOP(=O)(OCC)C(NC(=O)Nc1ccc(C)cc1)C(N)=O (stereo unspecified),.,-,-,-,-,.
O=c1cc(-c2ccc(O)c(-c3c(O)cc(O)c4c(=O)cc(-c5ccc(O)cc5)oc34)c2)oc2cc(O)cc(O)c12,40,-,-,-,-,76
COc1ccc(CNCC#Cc2ccccc2)c(OC)c1,.,.,-,-,-,.
CC1(C)CC(=O)C(N=Nc2ccc3ncsc3c2)=C(O)C1,-,-,-,-,-,.
COc1cccc(CNc2ccc(N3CCC(C)CC3)cc2)c1OC,52.4,-,-,-,-,46.5
N#Cc1c(N)[nH]c2ccc(Sc3ccccc3)cc12,41.0,-,-,-,-,-
Nn1cnnc1N/N=C/c1cc(Br)cc(Br)c1O,52.8,-,-,-,-,51.1
Clc1cccc(C2Nc3cccc4cccc(c34)N2)c1Cl,58.1,-,-,-,-,-
CCOC(=O)c1ccc(NC(=O)c2nc(S(=O)(=O)Cc3ccccc3)ncc2Cl)cc1,-,-,-,-,-,.
Cc1ccccc1S(=O)(=O)N1CCC(c2nc3ccccc3o2)CC1,.,.,-,-,-,.

# From PubChem BioAssay
